Data published in ChEMBL document CHEMBL1126768, “A mechanism-based inactivation study of neutral endopeptidase 24.11” (J Med Chem, 1993).

Experiments:
[1] = target: T1, Neprilysin (Homo sapiens, UniProt P08473); experiment: Inhibition constant determined for neutral endopeptidase (NEP)
Procedure, shortened: (§1)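 Reversible inhibition of recombinant human NEP (0.5 μM final), tested with inactivator at 1–50 μM in 50 mM HEPES pH 7.4 plus 5% p-dioxane. DAGNPG substrate was used at 100 and 500 μM. NEP was added last and activity was read immediately by continuous fluorescence (ex 342, em 562 nm).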

[2] = target: T2, Angiotensin-converting enzyme (Rattus norvegicus, UniProt P47820); experiment: Inhibition constant determined for angiotensin converting enzyme (ACE)
T2 sequence (P47820 whole entry): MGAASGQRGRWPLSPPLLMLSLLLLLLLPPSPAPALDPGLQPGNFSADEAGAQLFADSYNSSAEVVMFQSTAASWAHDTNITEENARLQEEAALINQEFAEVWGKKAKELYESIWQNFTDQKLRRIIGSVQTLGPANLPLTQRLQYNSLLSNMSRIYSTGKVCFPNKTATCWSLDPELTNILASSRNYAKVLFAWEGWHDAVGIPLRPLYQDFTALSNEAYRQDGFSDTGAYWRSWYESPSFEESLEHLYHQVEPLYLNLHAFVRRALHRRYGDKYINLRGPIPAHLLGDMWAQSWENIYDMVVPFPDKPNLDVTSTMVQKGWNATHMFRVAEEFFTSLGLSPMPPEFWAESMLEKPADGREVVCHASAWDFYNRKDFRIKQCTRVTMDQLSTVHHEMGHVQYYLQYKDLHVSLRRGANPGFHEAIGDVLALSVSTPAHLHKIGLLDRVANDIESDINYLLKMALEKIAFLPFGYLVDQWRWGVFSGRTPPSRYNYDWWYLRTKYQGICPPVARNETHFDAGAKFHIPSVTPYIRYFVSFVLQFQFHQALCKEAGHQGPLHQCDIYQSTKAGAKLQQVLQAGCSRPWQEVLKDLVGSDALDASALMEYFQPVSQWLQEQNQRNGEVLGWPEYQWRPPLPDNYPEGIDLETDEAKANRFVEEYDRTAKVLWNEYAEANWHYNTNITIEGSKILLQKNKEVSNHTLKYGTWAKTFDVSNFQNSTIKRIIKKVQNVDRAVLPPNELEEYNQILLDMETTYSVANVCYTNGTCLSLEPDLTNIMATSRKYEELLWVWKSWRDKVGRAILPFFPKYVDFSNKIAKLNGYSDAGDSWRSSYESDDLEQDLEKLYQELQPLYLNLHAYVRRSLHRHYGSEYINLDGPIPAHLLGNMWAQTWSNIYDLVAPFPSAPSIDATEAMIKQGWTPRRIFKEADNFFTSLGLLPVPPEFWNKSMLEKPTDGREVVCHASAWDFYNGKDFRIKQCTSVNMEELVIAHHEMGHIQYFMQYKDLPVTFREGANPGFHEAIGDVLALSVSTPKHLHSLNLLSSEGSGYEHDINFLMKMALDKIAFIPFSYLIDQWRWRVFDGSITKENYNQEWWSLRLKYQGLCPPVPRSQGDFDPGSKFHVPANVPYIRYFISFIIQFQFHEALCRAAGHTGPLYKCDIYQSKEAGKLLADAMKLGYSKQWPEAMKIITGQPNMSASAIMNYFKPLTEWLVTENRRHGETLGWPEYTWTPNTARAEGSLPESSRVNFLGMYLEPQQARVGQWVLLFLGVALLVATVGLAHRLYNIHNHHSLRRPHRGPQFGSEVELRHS

[3] = target: T1, Neprilysin; experiment: Inhibition constant determined for Neutral endopeptidase (NEP); procedure, shortened: as §1
[4] = target: T2, Angiotensin-converting enzyme; experiment: Inhibition constant determined for Angiotensin I converting enzyme

T1 sequence (P08473 whole entry): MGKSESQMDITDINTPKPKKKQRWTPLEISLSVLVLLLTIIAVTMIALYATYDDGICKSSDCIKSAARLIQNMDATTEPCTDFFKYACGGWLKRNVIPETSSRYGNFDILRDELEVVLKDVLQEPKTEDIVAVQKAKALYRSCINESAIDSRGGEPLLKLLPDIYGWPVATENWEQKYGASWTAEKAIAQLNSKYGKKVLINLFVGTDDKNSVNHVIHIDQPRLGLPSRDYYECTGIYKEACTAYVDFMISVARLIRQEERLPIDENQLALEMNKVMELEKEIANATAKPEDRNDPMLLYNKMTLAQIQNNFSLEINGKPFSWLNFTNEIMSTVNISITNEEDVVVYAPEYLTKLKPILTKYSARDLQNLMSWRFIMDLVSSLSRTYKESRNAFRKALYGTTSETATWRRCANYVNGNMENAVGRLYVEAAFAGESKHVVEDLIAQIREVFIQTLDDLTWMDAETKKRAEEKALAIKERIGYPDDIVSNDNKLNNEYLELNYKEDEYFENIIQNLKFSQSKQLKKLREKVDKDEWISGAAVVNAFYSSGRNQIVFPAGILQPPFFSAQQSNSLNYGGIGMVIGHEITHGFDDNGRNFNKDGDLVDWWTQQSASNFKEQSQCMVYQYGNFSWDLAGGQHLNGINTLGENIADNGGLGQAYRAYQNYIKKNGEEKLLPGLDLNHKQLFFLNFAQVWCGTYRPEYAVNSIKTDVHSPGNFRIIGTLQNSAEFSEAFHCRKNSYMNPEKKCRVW

Ki [1] [µM] | Ki [2] [mM] | Ki [3] [µM] | Ki [4] [µM] | Compound
14 | > 10 | – | – | N#CCC(=O)CC(Cc1ccccc1)C(=O)NC(Cc1ccccc1)C(=O)O (centres undefined)
– | – | 17 | 65 | N#CCC(=O)NC(Cc1ccccc1)C(=O)NC(Cc1ccccc1)C(=O)O (centres undefined)
